This is an account of results in ChEMBL document CHEMBL5678798 (Clin Cancer Res, 2009).

The source made the active and inactive calls. No cut-off for these calls is given here. A value given as a limit tells only on which side of the number the result lay.

The subject of one data set is MOLP-8. Briefly: Antiproliferative activity against human MOLP8 cells assessed as reduction in cell viability after 72 hrs by CellTiter-Glo assay. Type of data set: functional, cell-based. Particulars: MOLP-8, 72 h. Put shortly:
(§1)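 Cells seeded in 96-well plates, left overnight at 37°C, then exposed to a range of test concentrations for 72 h. Viability read by CellTiter-Glo luminescence; IC50 from four-parameter curve fit. Lines kept at 37°C, 5% CO2, in recommended growth medium.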
(In ATP-based viability assays light output follows the ATP content of the culture.)

The nature of data set [1]: Cytotoxicity against HMEC cells assessed as reduction in cell viability after 72 hrs by CellTiter-Glo assay. The conditions noted are these: human. Format: toxicity, cell-based. The gist of the method:
as §1

The test system of a further data set is MCF7. Kind of data set: Induction of cell cycle arrest in human MCF7 cells assessed as effect on sub-2N-DNA content at 0.03 to 10 uM incubated for 24 to 48 hrs by propidium iodide staining based flow cytometric analysis. Type of data set: functional. The conditions noted are these: dose 0.03-10 µM, time lower 24.0 hrs, time upper […]. Put shortly:
(§2)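 COLO 205, MCF-7 or NCI-H929 cells seeded in 96-well plates overnight at 37°C, then exposed to DMSO or increasing compound concentrations for 24 or 48 h. Fixed and stained with propidium iodide (Vindelov method), then analysed by flow cytometry for sub-G1, G1, S and G2-M fractions. Experiment repeated twice.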
A general note: Flow cytometry measures light scatter and fluorescence of single cells or particles in a stream.

A further data set relates to NCI-H929. Kind of data set: Induction of cell cycle arrest in human NCI-H929 cells assessed as cells accumulation at S phase at 1 umol/L incubated for 48 hrs by propidium iodide staining based flow cytometric analysis (reference value: 15%). Particulars: dose 1 µmol/L, at 1 µM. Type of data set: functional. The gist of the method:
as §2

Data set [2] can be described thus: In vivo inhibition of IGF1R in mouse NIH-3T3/LISN cells implanted in IGF1-stimulated nu/nu CD-1 mouse assessed as reduction in IGF1R phosphorylation at 3 mg/kg, po pretreated for 4 hrs followed by IGF1 stimulation and measured after 10 min by […] relative to control. Type of data set: functional. Particulars: 4.167 h, time 250 min. Put shortly: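 Female nu/nu CD-1 mice, three per group, bearing ~500 mm3 tumors, given one oral dose of compound or vehicle. At 4 h, 10 µg hIGF-I i.v. via tail vein; saline controls. Tumor and blood taken 10 min later. Tumor lysates in RIPA captured on anti-IGF-IR plates and probed with europium anti-phosphotyrosine. Phospho/total IGF-IR expressed as % of ligand-stimulated control. Blood levels by LC-MS/MS.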

The nature of data set [3]: In vivo inhibition of IGF1R in mouse NIH-3T3/LISN cells implanted in IGF1-stimulated nu/nu CD-1 mouse assessed as reduction in IGF1R phosphorylation at 30 mg/kg, po pretreated for 4 to 8 hrs followed by IGF1 stimulation and measured after 10 min by […] relative to control. Type of data set: functional. Particulars: time 240-490 min. Put shortly: (§3)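 Time course: tumor-bearing female nu/nu CD-1 mice, three per group, given a single oral 30 mg/kg dose or vehicle. IGF-I given 10 min before blood and tumor collection at each time point. Tumor phospho-IGF-IR/total IGF-IR measured by capture-plate europium phosphotyrosine assay and expressed as % of ligand-stimulated control.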

A short description of data set [4]: In vivo inhibition of IGF1R in mouse NIH-3T3/LISN cells implanted in IGF1-stimulated nu/nu CD-1 mouse assessed as reduction in IGF1R phosphorylation at 30 mg/kg, po pretreated for 24 hrs followed by IGF1 stimulation and measured after 10 min […] relative to control. Format: functional. The conditions noted are these: 24.17 h, time 1450 min. The gist of the method:
as §3

Another data set concerns NIH-3T3/LISN. Kind of data set: In vivo inhibition of IGF1R in mouse NIH-3T3/LISN cells implanted in IGF1-stimulated nu/nu CD-1 mouse assessed as reduction in IGF1R phosphorylation at 30 mg/kg, po pretreated for 48 to 72 hrs followed by IGF1 stimulation and measured after 10 min by […] relative to control. Format: functional, organism-based. Particulars: time 2880-4330 min. Put shortly: as §3

Data set [5] addresses Tyrosine-protein kinase JAK3 (Homo sapiens, UniProt P52333). Kind of data set: Inhibition of JAK3 (unknown origin).
For data set [6], the target named is Mitogen-activated protein kinase 8 (Homo sapiens, UniProt P45983). Briefly: Inhibition of JNK1 (unknown origin).
Mitogen-activated protein kinase 8, sequence (P45983 whole entry): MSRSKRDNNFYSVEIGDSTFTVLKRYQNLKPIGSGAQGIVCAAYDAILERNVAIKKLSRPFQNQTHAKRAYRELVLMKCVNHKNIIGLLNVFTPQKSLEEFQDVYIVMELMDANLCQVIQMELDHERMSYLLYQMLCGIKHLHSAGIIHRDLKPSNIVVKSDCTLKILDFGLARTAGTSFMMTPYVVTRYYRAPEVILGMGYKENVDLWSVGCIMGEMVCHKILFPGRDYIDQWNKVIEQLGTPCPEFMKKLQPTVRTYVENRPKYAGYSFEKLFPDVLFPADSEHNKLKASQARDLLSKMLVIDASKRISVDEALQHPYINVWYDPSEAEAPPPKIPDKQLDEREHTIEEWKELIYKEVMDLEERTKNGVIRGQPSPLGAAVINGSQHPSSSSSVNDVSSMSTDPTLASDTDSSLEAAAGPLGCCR
The target of data set [7] is MAP kinase-activated protein kinase 2 (Homo sapiens, UniProt P49137). Briefly: Inhibition of MAPKAPK2 (unknown origin).
Data set [8] addresses Proto-oncogene tyrosine-protein kinase Src (Homo sapiens, UniProt P12931). Briefly: Inhibition of SRC1 (unknown origin).
Data set [9] can be described thus: Inhibition of C-terminal His6-tagged human full length CDK2/N-terminal GST-tagged human full length cyclinA expressed in baculovirus infected Sf21 cells at 0.3 uM by filter binding assay relative to control. The conditions noted are these: condition cancer. Put shortly:
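Run in an outsourced profiling panel of 233 kinases. Each kinase was tested with radiometric filter-binding activity assays at a single inhibitor concentration of 0.3 µmol/L. Inhibitor stock was 10 mmol/L in DMSO. Inhibition is reported as percent relative to control.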

In data set [10] the target is Calcium/calmodulin-dependent protein kinase type IV (Homo sapiens) (UniProt Q16566). Briefly: Inhibition of C-terminal His6-tagged recombinant full length human CaMKIV expressed in baculovirus infected Sf21 cells at 3 uM by filter binding assay relative to control. Put shortly: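 KinaseProfiler panel of 233 kinases: radiometric filter-binding activity assays with compound at 0.3 or 3 µmol/L. Read-out is percent inhibition.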
Calcium/calmodulin-dependent protein kinase type IV (Homo sapiens), sequence (Q16566 whole entry): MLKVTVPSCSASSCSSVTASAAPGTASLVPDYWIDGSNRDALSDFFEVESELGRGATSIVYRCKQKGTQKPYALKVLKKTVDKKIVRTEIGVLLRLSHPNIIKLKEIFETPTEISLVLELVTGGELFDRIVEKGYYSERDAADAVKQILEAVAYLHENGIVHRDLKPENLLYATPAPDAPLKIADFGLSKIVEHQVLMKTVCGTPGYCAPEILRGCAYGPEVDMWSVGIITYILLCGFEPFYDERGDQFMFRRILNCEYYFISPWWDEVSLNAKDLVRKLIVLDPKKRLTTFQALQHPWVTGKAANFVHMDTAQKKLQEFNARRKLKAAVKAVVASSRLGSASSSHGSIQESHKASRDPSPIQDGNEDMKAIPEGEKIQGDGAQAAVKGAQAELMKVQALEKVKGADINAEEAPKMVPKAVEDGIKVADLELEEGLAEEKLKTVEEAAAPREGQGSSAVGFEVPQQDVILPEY

Data set [11] concerns the target Serine/threonine-protein kinase DCLK2 (Homo sapiens) (UniProt Q8N568). Briefly: Inhibition of N-terminal 6His-tagged recombinant human DCAMKL2 (376 to end residues) expressed in baculovirus infected Sf21 cells at 3 uM by filter binding assay relative to control. The gist of the method: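 Outsourced single-concentration screen in a commercial panel of 233 protein kinases, run as radiometric filter-binding activity assays. Test agent was tested at 0.3 or 3 µmol/L, as given in each line, from a 10 mmol/L DMSO stock. Activity is expressed as percent inhibition relative to control.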

For data set [12], the target named is Fibroblast growth factor receptor 4 (Homo sapiens) (UniProt P22455). Kind of data set: Inhibition of N-terminal His6-tagged recombinant human FGFR4 (442 to 755 residues) expressed in baculovirus infected Sf21 cells at 3 uM by filter binding assay relative to control.
A short description of data set [13]: Inhibition of […] N-terminal 6His-tagged full length human P110delta/full length human p85beta expressed in baculovirus infected Sf21 cells at 3 uM by filter binding assay relative to control. The conditions noted are these: condition cancer.
Data set [14] addresses Tyrosine-protein kinase Fer (Homo sapiens, UniProt P16591). Briefly: Inhibition of N-terminal His6 tagged recombinant human Fer (541 to end residues) expressed in baculovirus infected Sf21 cells by filter binding assay.
The next data set concerns the target Insulin receptor (Homo sapiens, UniProt P06213). Briefly: Inhibition of N-terminal His6-tagged recombinant human IR (1005 to 1310 residues) expressed in baculovirus infected Sf21 cells by filter binding assay.
The target of data set [15] is Insulin receptor (Mus musculus) (UniProt P15208). The conditions noted are these: CD-1, dose 30.0 mg/kg, route po, time 4.0 hrs.
Insulin receptor (Mus musculus), sequence (P15208 28-748 limits assumed): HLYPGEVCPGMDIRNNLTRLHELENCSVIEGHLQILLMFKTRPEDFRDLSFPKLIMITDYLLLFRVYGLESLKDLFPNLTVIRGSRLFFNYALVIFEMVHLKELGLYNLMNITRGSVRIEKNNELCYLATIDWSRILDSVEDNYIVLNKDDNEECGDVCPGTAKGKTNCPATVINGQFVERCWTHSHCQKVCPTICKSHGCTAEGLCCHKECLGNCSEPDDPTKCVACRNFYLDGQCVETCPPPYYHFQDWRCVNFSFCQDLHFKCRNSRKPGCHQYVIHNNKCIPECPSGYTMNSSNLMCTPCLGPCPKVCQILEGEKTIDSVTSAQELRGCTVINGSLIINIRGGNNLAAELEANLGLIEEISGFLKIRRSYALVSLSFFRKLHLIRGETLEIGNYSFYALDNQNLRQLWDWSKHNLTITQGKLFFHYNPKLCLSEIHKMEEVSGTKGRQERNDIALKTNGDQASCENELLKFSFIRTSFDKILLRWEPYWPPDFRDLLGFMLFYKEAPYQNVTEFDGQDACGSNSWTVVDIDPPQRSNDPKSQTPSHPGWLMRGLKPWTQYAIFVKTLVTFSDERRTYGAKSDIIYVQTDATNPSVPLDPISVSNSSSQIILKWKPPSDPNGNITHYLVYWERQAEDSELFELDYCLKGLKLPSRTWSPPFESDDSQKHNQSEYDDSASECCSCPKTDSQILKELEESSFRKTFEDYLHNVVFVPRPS
Insulin receptor (Mus musculus), sequence (P15208 753-1372 limits assumed): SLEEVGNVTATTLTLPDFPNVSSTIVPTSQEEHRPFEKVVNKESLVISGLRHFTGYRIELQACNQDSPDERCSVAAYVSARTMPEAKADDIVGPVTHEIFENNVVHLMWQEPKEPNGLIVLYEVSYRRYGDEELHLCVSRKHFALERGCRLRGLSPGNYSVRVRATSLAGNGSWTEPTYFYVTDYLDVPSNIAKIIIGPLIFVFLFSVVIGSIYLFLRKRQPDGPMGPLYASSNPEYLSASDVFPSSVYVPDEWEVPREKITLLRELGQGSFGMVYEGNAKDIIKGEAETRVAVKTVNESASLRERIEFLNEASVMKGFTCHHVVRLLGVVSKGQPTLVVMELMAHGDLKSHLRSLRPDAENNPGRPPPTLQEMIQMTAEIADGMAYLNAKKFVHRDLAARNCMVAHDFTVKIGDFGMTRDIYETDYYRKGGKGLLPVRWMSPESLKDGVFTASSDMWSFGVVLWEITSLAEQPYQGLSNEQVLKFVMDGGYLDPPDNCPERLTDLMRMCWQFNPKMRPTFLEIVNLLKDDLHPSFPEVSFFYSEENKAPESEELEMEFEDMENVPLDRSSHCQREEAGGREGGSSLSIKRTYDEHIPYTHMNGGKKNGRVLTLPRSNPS
For data set [16] the target is unchanged. The conditions noted are these: CD-1, dose 30.0 mg/kg, route po, time 21.0 day.

Tyrosine-protein kinase JAK3, sequence (P52333 whole entry): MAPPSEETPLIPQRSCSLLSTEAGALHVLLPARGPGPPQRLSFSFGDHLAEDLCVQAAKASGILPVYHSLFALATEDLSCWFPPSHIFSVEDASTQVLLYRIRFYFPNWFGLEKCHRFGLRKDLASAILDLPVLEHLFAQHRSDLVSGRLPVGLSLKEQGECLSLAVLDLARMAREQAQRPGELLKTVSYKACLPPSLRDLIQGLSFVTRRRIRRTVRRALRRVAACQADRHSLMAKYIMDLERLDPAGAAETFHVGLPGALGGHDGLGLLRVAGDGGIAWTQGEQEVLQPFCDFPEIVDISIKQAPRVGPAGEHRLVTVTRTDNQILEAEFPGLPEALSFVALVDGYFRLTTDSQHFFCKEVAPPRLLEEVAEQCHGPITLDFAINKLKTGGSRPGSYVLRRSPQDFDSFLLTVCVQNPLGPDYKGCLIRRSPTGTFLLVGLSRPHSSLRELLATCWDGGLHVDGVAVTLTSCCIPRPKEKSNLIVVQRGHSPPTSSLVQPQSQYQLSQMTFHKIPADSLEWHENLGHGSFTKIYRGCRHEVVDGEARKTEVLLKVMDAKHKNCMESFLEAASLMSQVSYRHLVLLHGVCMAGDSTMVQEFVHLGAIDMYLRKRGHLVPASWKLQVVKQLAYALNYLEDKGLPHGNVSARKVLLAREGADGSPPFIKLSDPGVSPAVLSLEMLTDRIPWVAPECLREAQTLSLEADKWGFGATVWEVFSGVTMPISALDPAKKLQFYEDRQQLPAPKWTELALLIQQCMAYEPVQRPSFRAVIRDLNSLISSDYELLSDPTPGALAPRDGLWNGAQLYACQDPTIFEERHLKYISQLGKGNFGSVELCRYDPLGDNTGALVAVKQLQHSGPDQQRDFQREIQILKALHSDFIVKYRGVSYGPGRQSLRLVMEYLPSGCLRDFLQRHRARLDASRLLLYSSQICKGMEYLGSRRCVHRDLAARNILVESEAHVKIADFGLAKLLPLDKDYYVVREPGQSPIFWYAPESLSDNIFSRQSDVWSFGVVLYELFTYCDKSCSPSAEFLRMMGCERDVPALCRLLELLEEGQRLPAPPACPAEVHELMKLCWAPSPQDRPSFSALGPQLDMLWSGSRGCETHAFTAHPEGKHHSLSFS
Tyrosine-protein kinase Fer, sequence (P16591 whole entry, the tested form may be a part): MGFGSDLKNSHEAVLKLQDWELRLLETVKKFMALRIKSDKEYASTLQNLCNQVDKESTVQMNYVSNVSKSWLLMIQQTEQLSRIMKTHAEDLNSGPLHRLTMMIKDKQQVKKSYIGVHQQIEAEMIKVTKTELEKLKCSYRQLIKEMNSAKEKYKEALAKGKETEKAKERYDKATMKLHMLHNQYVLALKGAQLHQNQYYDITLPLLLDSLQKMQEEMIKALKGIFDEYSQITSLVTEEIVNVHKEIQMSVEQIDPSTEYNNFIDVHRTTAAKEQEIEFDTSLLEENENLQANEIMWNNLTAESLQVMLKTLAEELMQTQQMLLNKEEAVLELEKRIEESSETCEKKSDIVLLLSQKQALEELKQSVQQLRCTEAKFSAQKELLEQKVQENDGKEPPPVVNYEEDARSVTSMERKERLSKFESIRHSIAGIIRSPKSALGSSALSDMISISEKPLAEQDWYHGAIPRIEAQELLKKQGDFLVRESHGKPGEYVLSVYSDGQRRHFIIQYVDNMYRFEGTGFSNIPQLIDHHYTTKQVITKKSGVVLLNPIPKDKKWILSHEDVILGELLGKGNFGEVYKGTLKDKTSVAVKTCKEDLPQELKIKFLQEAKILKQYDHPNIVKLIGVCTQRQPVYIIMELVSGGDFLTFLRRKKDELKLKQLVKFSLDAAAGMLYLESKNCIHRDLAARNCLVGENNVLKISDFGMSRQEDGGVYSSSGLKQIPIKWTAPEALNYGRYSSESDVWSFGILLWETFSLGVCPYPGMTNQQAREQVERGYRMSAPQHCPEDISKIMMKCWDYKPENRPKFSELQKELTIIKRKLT
Proto-oncogene tyrosine-protein kinase Src, sequence (P12931 2-536 limits assumed): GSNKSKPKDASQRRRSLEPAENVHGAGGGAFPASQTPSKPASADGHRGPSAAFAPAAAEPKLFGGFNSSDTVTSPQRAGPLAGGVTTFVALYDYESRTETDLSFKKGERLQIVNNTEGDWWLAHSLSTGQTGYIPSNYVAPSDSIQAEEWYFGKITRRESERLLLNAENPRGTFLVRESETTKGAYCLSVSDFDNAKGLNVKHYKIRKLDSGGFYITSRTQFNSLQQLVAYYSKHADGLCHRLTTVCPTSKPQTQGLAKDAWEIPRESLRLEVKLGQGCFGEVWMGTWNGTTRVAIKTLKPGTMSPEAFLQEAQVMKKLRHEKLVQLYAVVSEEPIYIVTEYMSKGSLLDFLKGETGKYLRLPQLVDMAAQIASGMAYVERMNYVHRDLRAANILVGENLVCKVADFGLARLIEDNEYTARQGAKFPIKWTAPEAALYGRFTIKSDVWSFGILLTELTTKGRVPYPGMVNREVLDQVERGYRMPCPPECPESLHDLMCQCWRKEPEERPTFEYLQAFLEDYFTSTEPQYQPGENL

As to `CCc1cc(Nc2nccc(-c3c(-c4ccc(OC)c(C(=O)Nc5c(F)cccc5F)c4)nc4ccccn34)n2)c(OC)cc1N1CCC(N2CCN(S(C)(=O)=O)CC2)CC1`, the IC50 (usually the concentration at which inhibition is half-maximal) with MOLP-8 is 0.096 µM; in data set [5] it was 13 µM; in [6], more than 10 µM; in [7], more than 25 µM; in [8], more than 10 µM; in data set [14] it was 0.013 µM. Moreover, at Insulin receptor, the IC50 was found to be 0.074 µM. Moreover, in [1], the IC50 at 72 h is more than 20 µM. Besides, the outcome in the data set with MCF7 was inactive. Further, the Activity in the data set on NCI-H929 turned out to be 3%. Besides, the inhibition in vivo (commonly the percentage by which the read-out fell short of the control) at 3 mg/kg in [2] was 75%. The inhibition in vivo at 30 mg/kg was more than 90% in data set [3] and 76% in [4]. The inhibition result (in the data set on NIH-3T3/LISN; in data set [15]; in data set [16]) was “inactive” throughout. Also, in data set [9], 0.3 µM produced 2% inhibition. Besides, the inhibition (usually the share of the control response that was lost under treatment) was found to be 10% in data set [10], 0% in data set [11] and 29% in [12]. In addition, the inhibition at 3 µM in data set [13] was 2%.
